Here are results for four compounds from ChEMBL document CHEMBL1131334, “Anti-HIV agents that selectively target retroviral nucleocapsid protein zinc fingers without affecting cellular zinc finger proteins” (J Med Chem, 1998).

Series [1] in a line: Therapeutic index ([…]) was evaluated. To be noted: read-out: TI50.
The subject of series [2] is CEM-SS. Nature of the series: (§1) CC50 reflects the drug concentration that elicits 50% cell death of CEM-SS cells and HIV-1RF was measured using XTT assay. It is filed as functional. Particulars: Homo sapiens. In short, it runs like this:
(§2)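 CEM-SS cells infected with HIV-1RF. EC50 is the concentration giving 50% cytoprotection. CC50 is the concentration eliciting 50% cell death.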

Series [3] concerns CEM-SS. Nature of the series: (§3) Compound concentration that provides 50% cytoprotection on CEM-SS cells and HIV-1RF was measured using XTT assay. Particulars: Homo sapiens. It is filed as functional, cell-based. In short, it runs like this: as §2
In series [4] the test system is Human immunodeficiency virus 1. Nature of the series: CC50 reflects the drug concentration that elicits 50% cell death of PBMC cultures and HIV-1RF was measured using XTT assay. Type of series: functional.
Series [5] deals with Human immunodeficiency virus 1. Described as §1. It is filed as functional. To be noted: Human immunodeficiency virus 1, CEM-SS. In short, it runs like this: as §2
The subject of series [6] is Human immunodeficiency virus 1. Nature of the series: Compound concentration that provides 50% cytoprotection on PBMC cultures and HIV-1RF was measured using XTT assay. Type of series: functional, organism-based.
For series [7], the system named is Human immunodeficiency virus 1. Described as §3. It is filed as functional, organism-based. To be noted: Human immunodeficiency virus 1, CEM-SS. In short, it runs like this:
as §2

pEC50: −log10 of the molar value. A value given as a limit tells only on which side of the number the result lay.

Regarding `O=S1(=O)C[C@H](O)[C@H](O)CS1`, in series [1], the selectivity ratio was 27.9. This compound also came in with a CC50 with CEM-SS [2] of 184 µM. Moreover, the pEC50 in the series with CEM-SS [3] is 5.18.
Take `NC(=O)c1cccc(N=O)c1`: the CC50 was determined as 50 µM in series [4] and 10.6 µM in series [5]. Besides, in series [6], the pEC50 was 5.81.
On to `NS(=O)(=O)c1ccc(NC(=O)c2ccccc2SSc2ccccc2C(=O)Nc2ccc(S(N)(=O)=O)cc2)cc1`, for which the selectivity ratio in series [1] is above 87. Moreover, in series [5], the half-maximal cytotoxic concentration (CC50) was above 200 µM. Moreover, the negative logarithm of the EC50 (pEC50) in series [7] was 5.64.
In the case of `NC(=O)/N=N/C(N)=O` [E927A], the selectivity ratio in series [1] is above 5.3. The half-maximal cytotoxic concentration (CC50) in series [5] is above 200 µM. In addition, the pEC50 in series [7] was 4.42.
